Like-named read-outs stand apart in the source and are kept apart here.
How the values were obtained:
LmbB2 [1] = molecular target: T1, LmbB2 (Streptomyces lincolnensis, UniProt Q54355); assay: EPR analysis of the ferrous LmbB2-nitrosyl; details: 20 mM ligand; for EPR spectroscopic change compared with E-NO· alone: negative controls; for gave (average g value) of E-NO· complex after addition of ligand: 50 K, E-NO· alone gave = 2.030
Method in brief: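 His6-tagged LmbB2 expressed in E. coli BL21(DE3) with δ-aminolevulinic acid and ferrous ammonium sulfate, then Ni-affinity purified. 200 µM argon-saturated enzyme reduced anaerobically with 1 mM sodium dithionite, then exposed to excess NO from diethylamine NONOate in a sealed O2-free vial. Phenolic ligands added at 20 mM final. Samples frozen in liquid nitrogen. X-band EPR at 9.4 GHz, 100 kHz modulation, 50 K, 0.05 mW.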

LmbB2 [2] = molecular target: T1, LmbB2; assay: Oxygen production; assay type: biochemical; details: substrate concentration exceeding 200 µM, 1 mM H2O2
LmbB2 [3] = molecular target: T1, LmbB2; assay: Isothermal titration calorimetry; assay type: binding
LmbB2 [4] = molecular target: T1, LmbB2; assay type: biochemical
LmbB2 [5] = molecular target: T1, LmbB2; assay: LmbB2 catalytic reaction with H2O2, product analysis by HPLC; assay type: biochemical; details: after normalizing for the percentage of substrate conversion
[6] = ^18O-enriched H2O2 (≥ 90% ^18O), normal water
[7] = ^18O-enriched water (88% ^18O), normal H2O2
[8] = ^18O-enriched water (88% ^18O), normal H2O2, listed as Tyrosine
[9] = ITC, 100 mM KPi, 50 mM NaCl, pH 8, 20 °C
[10] = ^18O-enriched H2O2 (≥ 90% ^18O), normal water, listed as 3-Fluoro-L-tyrosiTane
[11] = ^18O-enriched water (88% ^18O), normal H2O2, listed as 3-Fluoro-L-tyrosiTane

SMILES: CC(C)(C)OC(=O)N[C@@H](Cc1ccc(O)cc1)C(=O)O [N-boc-L-tyrosine]
- EPR spectroscopic change compared with E-NO· alone (LmbB2 [1]): no significant EPR spectroscopic change

SMILES: N[C@@H](Cc1ccc(O)cc1)C(=O)O [compound 1, L-tyrosine]
- rate of oxygen formation (LmbB2 [2]): zero
- Kd (LmbB2 [3]): 1.35 ± 0.03 µM
- gave (average g value) of E-NO· complex after addition of ligand (LmbB2 [1]): 2.027
- Hydroxylation product ^16O/^16O (LmbB2 [4]; [6]): 7.2 ± 0.3%
- Hydroxylation product ^16O/^18O (LmbB2 [4]; [6]): over 90%
- Hydroxylation product ^16O/^18O (LmbB2 [4]; ^18O-enriched H2O2 (≥ 90% ^18O), normal water, listed as Tyrosine): 92.8 ± 0.3%
- Hydroxylation product ^16O/^16O (LmbB2 [4]; [7]): 87.7%
- Hydroxylation product ^16O/^18O (LmbB2 [4]; [7]): 11.2%
- Hydroxylation product ^18O/^18O (LmbB2 [4]; [7]): 1.0 ± 0.1%
- Hydroxylation product ^16O/^16O (LmbB2 [4]; [8]): 87.7 ± 0.9%
- Hydroxylation product ^16O/^18O (LmbB2 [4]; [8]): 11.2 ± 0.8%

SMILES: N[C@@H](Cc1ccccc1)C(=O)O [compound 2, L-phenylalanine]
- Kd (LmbB2 [3]): 318 ± 8 µM
- gave (average g value) of E-NO· complex after addition of ligand (LmbB2 [1]): 2.027

SMILES: COc1ccc(C[C@H](N)C(=O)O)cc1 [compound 3, O-methyl-L-tyrosine]
- Kd (LmbB2 [3]; [9]): 1290 ± 140 µM
- gave (average g value) of E-NO· complex after addition of ligand (LmbB2 [1]): 2.026

SMILES: N[C@@H](Cc1ccc(O)c([N+](=O)[O-])c1)C(=O)O [compound 4, 3-nitro-L-tyrosine]
- KD (LmbB2 [3]; [9]): no detectable thermal change

SMILES: N[C@@H](Cc1ccc(O)c(F)c1)C(=O)O [compound 5, 3-fluoro-L-tyrosine]
- rate of oxygen formation (LmbB2 [2]): ~10 min⁻¹
- Kd (LmbB2 [3]): 22.2 ± 1.1 µM
- binding affinity weaker than the native substrate (LmbB2 [3]; KD of analog versus L-tyrosine (1)): around 16 fold
- Dehalogenation and Hydroxylation product (1a) ^16O/^16O (LmbB2 [4]; [6]): 30.3 ± 1.0%
- Dehalogenation and Hydroxylation product (1a) ^16O/^18O (LmbB2 [4]; [6]): 69.7%
- Hydroxylation product ^16O/^16O (LmbB2 [4]; [6]): 15.5 ± 0.2%
- Hydroxylation product ^16O/^18O (LmbB2 [4]; [6]): 84.5%
- Dehalogenation and Hydroxylation product (1a) ^16O/^18O (LmbB2 [4]; [10]): 69.7 ± 1.0%
- Hydroxylation product ^16O/^18O (LmbB2 [4]; [10]): 84.5 ± 0.2%
- Dehalogenation and Hydroxylation product (1a) ^16O/^16O (LmbB2 [4]; [7]): 36.2%
- Dehalogenation and Hydroxylation product (1a) ^16O/^18O (LmbB2 [4]; [7]): 51.5%
- Dehalogenation and Hydroxylation product (1a) ^18O/^18O (LmbB2 [4]; [7]): 12.3%
- Hydroxylation product ^16O/^16O (LmbB2 [4]; [7]): 57.3%
- Hydroxylation product ^16O/^18O (LmbB2 [4]; [7]): 35.8%
- Hydroxylation product ^18O/^18O (LmbB2 [4]; [7]): 6.9%
- Dehalogenation and Hydroxylation product (1a) ^16O/^16O (LmbB2 [4]; [11]): 36.2 ± 0.9%
- Dehalogenation and Hydroxylation product (1a) ^16O/^18O (LmbB2 [4]; [11]): 51.5 ± 0.7%
- Dehalogenation and Hydroxylation product (1a) ^18O/^18O (LmbB2 [4]; [11]): 12.3 ± 1.2%
- Hydroxylation product ^16O/^16O (LmbB2 [4]; [11]): 57.3 ± 1.6%
- Hydroxylation product ^16O/^18O (LmbB2 [4]; [11]): 35.8 ± 1.6%
- Hydroxylation product ^18O/^18O (LmbB2 [4]; [11]): 6.9 ± 0.7%
- ratio of 1a formation among substrates 5, 6 and 7 (LmbB2 [5]): 4.5

SMILES: N[C@@H](Cc1ccc(O)c(Cl)c1)C(=O)O [compound 6, 3-chloro-L-tyrosine]
- Kd (LmbB2 [3]): 346 ± 2 µM
- ratio of 1a formation among substrates 5, 6 and 7 (LmbB2 [5]): 1.3

SMILES: N[C@@H](Cc1ccc(O)c(I)c1)C(=O)O [compound 7, 3-iodo-L-tyrosine]
- Kd (LmbB2 [3]): 7820 ± 180 µM
- ratio of 1a formation among substrates 5, 6 and 7 (LmbB2 [5]): 1

SMILES: Cc1ccc(O)cc1 [p-cresol]
- EPR spectroscopic change compared with E-NO· alone (LmbB2 [1]): no significant EPR spectroscopic change

Source: article PMC6660019 (ACS catalysis, 2019)
